How the values were obtained:
Format in all cases: functional
Details in all cases: route oral
Rattus norvegicus [1] = test: Compound was tested for the inhibition of rat reversed passive Arthus pleurisy after peroral administration of 100 mg/kg dose at 1.52*10e6 no of cells with 3.24*10e6 cells of control
Procedure, shortened: (§1)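 Male Wistar rats (about 250 g) were given compound orally before the antiserum. Under ether anesthesia, 0.2 mL rabbit anti-egg albumin antiserum was injected intrapleurally. After 30 min, egg albumin (15 mg/100 g body weight in 0.1 mL saline) was given iv. Rats were killed 4.5 h later and the thoracic cavity was rinsed with 5 mL saline. Exudate volume and infiltrated cell number were measured, with inhibition % versus controls as mean ± SEM.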

Rattus norvegicus [2] = test: Inhibition of Zymosan-induced rat's paw edema(ZPE) after peroral administration of 100 mg/kg dose.
Procedure, shortened: (§2)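 Male Wistar rats (about 150 g) were dosed orally with compound suspended in 5% arabic gum, 1 h before a subplantar hind-paw injection of 0.1 mL saline. The irritant was 1% zymosan for 33 or 1% λ-carrageenin for 34. Paw volume was measured by plethysmograph before dosing and at 4 h (zymosan) or 3 h (carrageenin). Swelling is relative to initial volume, as mean ± SEM. % inhibition is versus the control group's mean swelling.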

Rattus norvegicus [3] = test: Compound was tested for the inhibition of arachidonic acid-induced rat's paw edema(APE) after peroral administration of 100 mg/kg dose
Procedure, shortened: (§3)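 Test: arachidonic acid paw edema in male Wistar rats of about 150 g. Oral dosing in 5% arabic gum came 1 h before subplantar injection of 1% arachidonic acid sodium salt in 0.1 mL saline into the hind paw. Plethysmograph paw volume was read before dosing and 1 h post-irritant, and edema = volume difference. % inhibition was taken from mean swelling against controls.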

Rattus norvegicus [4] = test: Compound was tested for the inhibition of rat reversed passive Arthus pleurisy after peroral administration of 10 mg/kg dose at 0.44 mL of exudate volume with 0.68 mL of control (injected intrapleurally); procedure, shortened: as §1
Rattus norvegicus [5] = test: Compound was tested for the inhibition of rat reversed passive Arthus pleurisy after peroral administration of 10 mg/kg dose at 3.18*10e6 no of cells with 3.24*10e6 cells of control; procedure, shortened: as §1
Rattus norvegicus [6] = test: Compound was tested for the inhibition of Carrageenan rat's paw edema(CPE) after peroral administration of 30 mg/kg dose
Rattus norvegicus [7] = test: Compound was tested for the inhibition of arachidonic acid-induced rat's paw edema(APE) after peroral administration of 30 mg/kg dose; procedure, shortened: as §3
Rattus norvegicus [8] = test: Compound was tested for the inhibition of rat reversed passive Arthus pleurisy after peroral administration of 100 mg/kg dose at 0.12 mL of exudate volume with 0.68 mL of control (injected intrapleurally); procedure, shortened: as §1
Rattus norvegicus [9] = test: Compound was tested for the inhibition of rat reversed passive Arthus pleurisy after peroral administration of 3 mg/kg dose at 0.6 mL of exudate volume with 0.68 mL of control (injected intrapleurally)
Procedure, shortened: (§4)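 Male Wistar rats (about 250 g) under ether received 0.2 mL rabbit anti-egg-albumin antiserum intrapleurally. Thirty min later they got 15 mg EA/100 g body weight in 0.1 mL saline iv. Compounds were given orally beforehand. Rats were killed 4.5 h after induction and the thoracic cavity rinsed with 5 mL saline. Exudate volume and infiltrated cell count were read as mean ± SE. % inhibition is versus control.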

Rattus norvegicus [10] = test: Compound was tested for the inhibition of rat reversed passive Arthus pleurisy after peroral administration of 3 mg/kg dose at 3.17*10e6 no of cells with 3.24*10e6 cells of control; procedure, shortened: as §4
Rattus norvegicus [11] = test: Compound was tested for the inhibition of rat reversed passive Arthus pleurisy after peroral administration of 30 mg/kg dose at 0.33 mL of exudate volume with 0.68 mL of control (injected intrapleurally); procedure, shortened: as §4
Rattus norvegicus [12] = test: Compound was tested for the inhibition of rat reversed passive Arthus pleurisy after peroral administration of 30 mg/kg dose at 2.79*10e6 no of cells with 3.24*10e6 cells of control; procedure, shortened: as §4
Rattus norvegicus [13] = test: Antiinflammatory activity on Carrageenan rat's paw edema(CPE) after peroral administration of 100 mg/kg dose with control swelling of 69.9%
Rattus norvegicus [14] = test: Compound was tested for the inhibition of arachidonic acid-induced rat's paw edema(APE) after peroral administration of 100 mg/kg dose with control swelling of 51.6%; procedure, shortened: as §3
Rattus norvegicus [15] = test: Compound was tested for the inhibition of arachidonic acid-induced rat's paw edema(APE) after peroral administration of 30 mg/kg dose with control swelling of 33.8%; procedure, shortened: as §3
Rattus norvegicus [16] = test: Antiinflammatory activity on Zymosan-induced rat's paw edema(ZPE) after peroral administration of 30 mg/kg dose with control swelling of 66.9%
Procedure, shortened: (§5)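 Male Wistar rats weighing about 150 g were dosed orally with compound suspended in 5% arabic gum. 1 h later, 1% zymosan in 0.1 mL saline was injected subplantarly into the hind paw. Paw volume was measured by plethysmograph before dosing and 4 h after zymosan, with edema as the volume difference. Inhibition % was derived from mean swelling versus the control group.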

Rattus norvegicus [17] = test: Antiinflammatory activity on Zymosan-induced rat's paw edema(ZPE) after peroral administration of 100 mg/kg dose with control swelling of 66.9%; procedure, shortened: as §5
Rattus norvegicus [18] = test: Antiinflammatory activity on Carrageenan rat's paw edema(CPE) after peroral administration of 30 mg/kg dose
Rattus norvegicus [19] = test: Compound was tested for the inhibition of Zymosan-induced rat's paw edema(ZPE) after peroral administration of 30 mg/kg dose; procedure, shortened: as §5
Rattus norvegicus [20] = test: Inhibition of carrageenan-induced rat's paw edema (CPE) after peroral administration of 100 mg/kg dose.; procedure, shortened: as §2

## O=C(Cn1c(=O)sc2ccc(Cl)cc21)N1CCN(CCO)CC1 [TIARAMIDE]
Rattus norvegicus [1]
  inhibition in vivo at 100 mg/kg: 67.2%
Rattus norvegicus [2]
  inhibition in vivo at 100 mg/kg: 23%
Rattus norvegicus [3]
  inhibition in vivo at 100 mg/kg: 48.3%
Rattus norvegicus [4]
  inhibition in vivo at 10 mg/kg: 40.7%
Rattus norvegicus [5]
  inhibition in vivo at 10 mg/kg: 2.3%
Rattus norvegicus [6]
  inhibition in vivo at 30 mg/kg: 8.4%
Rattus norvegicus [7]
  inhibition in vivo at 30 mg/kg: 5%
Rattus norvegicus [8]
  inhibition in vivo at 100 mg/kg: 94.9%
Rattus norvegicus [9]
  inhibition in vivo at 3 mg/kg: 13.6%
Rattus norvegicus [10]
  inhibition in vivo at 3 mg/kg: 2.7%
Rattus norvegicus [11]
  inhibition in vivo at 30 mg/kg: 59.3%
Rattus norvegicus [12]
  inhibition in vivo at 30 mg/kg: 9.8%
Rattus norvegicus [13]
  Swelling: 60.6%
Rattus norvegicus [14]
  Swelling: 26.7%
Rattus norvegicus [15]
  Swelling: 32.1%
Rattus norvegicus [16]
  Swelling: 56.8%
Rattus norvegicus [17]
  Swelling: 51.5%
Rattus norvegicus [18]
  Swelling: 64%
Rattus norvegicus [19]
  inhibition in vivo at 30 mg/kg: 15.1%
Rattus norvegicus [20]
  inhibition in vivo at 100 mg/kg: 13.3%

From ChEMBL document CHEMBL1126267, “A novel synthesis and potent antiinflammatory activity of 4-hydroxy-2(1H)-oxo-1-phenyl-1,8-naphthyridine-3-carboxamides” (1992)
